These results are taken from the EternaBench riboswitch data.

The subject of the data set is MS2 coat protein. The experiment in a line: apparent Kd, MS2 coat protein; higher = weaker binding; RNA-MaP array; FMN 200 µM where present. Put shortly: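 Designs were transcribed by stalled E. coli RNA polymerase on Illumina sequencing-chip clusters. They were titrated with SNAP-549-labelled MS2 coat protein from 0.7 or 1.5 nM, doubling to 3 µM, without and then with constant ligand. Buffer: 100 mM Tris-HCl pH 7.5, 80 mM KCl, 4 mM MgCl2, BSA, DTT, yeast tRNA, Tween-20. Green signal was normalised to red-channel RNA signal and control-cluster median Fmax. Apparent Kd is the median of filtered per-cluster binding-curve fits.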

[1] abbreviates: designed as: ON switch for flavin mononucleotide, no ligand.
Where [2] appears, read: ligand present: flavin mononucleotide, designed as: ON switch for flavin mononucleotide.
Setting [3] is: designed as: OFF switch for flavin mononucleotide, no ligand.
Where [4] appears, read: ligand present: flavin mononucleotide, designed as: OFF switch for flavin mononucleotide.

By apparent Kd is commonly meant the concentration giving half-maximal binding under the conditions of the assay. For “UUGGUUAUACAAGGAUAUCAAUUAUAUACACAUCCUACAUGAGGAUCACCCAUGUUUUAUUUUUUUGAGAAGGUGUAUUGUCGG”, the “apparent Kd” value is, setting by setting: under setting [1], 22.4 nM; under setting [2], 29 nM. In the case of “AAACAUGUCCGAGGAUAUCUAGAAACAUUUUUAAGAGAAGGCGGACAUGAGGAUCACCCAUGUCUCUCCUCAUCAAAUCCAAGU”, the “apparent Kd” value under setting [3] worked out at 15.6 nM and the “apparent Kd” value under setting [4] was 68 nM. For “AUCAGCUCGUCAGGAUAUAUGUCACUGCGUCAGCAGUGUGGUAAGAUCACAUGAGGAUCACCCAUGUAGAAGGGACGAGCUGAU”, in that order: 30.7 nM and 78.8 nM.

On to “UCGAUGCUAGGAUAUACGUAUACCUCCACCGUUGAUUCCUCACAUGAGGAUCACCCAUGUAGAAGGAGCAUCUA”, for which the “apparent Kd” value by setting is: under setting [3], 79.8 nM; under setting [4], 137 nM.

With “AGCCGAGUAGGAUAUGCAUACUUACAGGAAAGCUGUAUGGUACAUGAGGAUCACCCAUGUAGAAGGGCUCUGAA”, the “apparent Kd” value under setting [3] was 25 nM and the “apparent Kd” value under setting [4] was 21.2 nM. For “UCAUACGUUGAGGAUAUGUCAGUUAGAAUAUUUACAGAAGGCGAUACAUGAGGAUCACCCAUGUUUAUGGGCAU”, in that order: 188 nM and 207 nM. On to “UUGAAUUGAAACAUGAGGAUCACCCAUGUGUCAUAAUUGACAUAGGAUAUGUAUAUACUUUUAUAAUAGAAGGAUGACGAUACU”, for which the “apparent Kd” value came out at 15.6 nM under setting [1] and 12.7 nM under setting [2]. As for “GCCUCAAGUGAAGGAUAUACGAGGCCAAAUACAGUAGAAGGUCACAUGAGGAUCACCCAUGUCCCAAAGGGUGCGCAUGCGCUC”, the “apparent Kd” value under setting [3] worked out at 40.4 nM and the “apparent Kd” value under setting [4] was determined as 210 nM. For “GGUGGACAUGAGGAUCACCCAUGUGAGGAUAUCGGCCGGUUCGUGGUGGCUGGCGUCUCGAGAAGGCACAUAGU”, in that order: 153 nM and 129 nM. As for “CGCUGUCACGCAGGAUAUGCAUUGGAUUCCAAUGCAGAAGGGCGAUUACAUGAGGAUCACCCAUGUGUUGACAGUGAAGAAGAG”, the “apparent Kd” value runs as follows: under setting [1], 1250 nM; under setting [2], 76.3 nM. In the case of “AAGGUGUAAGGAUAUGCUGCUCGUCACUUGCGUGAUGAGUAGCAGAAGGUACAUGAGGAUCACCCAUGUAAAGA”, the “apparent Kd” value under setting [3] came to 32.5 nM and the “apparent Kd” value under setting [4] amounted to 38.2 nM. “AAUAAACUCACAGGAUAUAGCAGAUGUCGCGUGAACUUACAGGCGACGAGGCUAGAAGGGUGACCACAUGAGGAUCACCCAUGU”: the “apparent Kd” value is 738 nM under setting [1] and 103 nM under setting [2]. As for “AAAUUUAACGAAGGAUAUGCUGACAUGAGGAUCACCCAUGUGUGCUUUGUGUUGCUGAAAUGGGAGCAGAAGGUCGUAUACAUA”, under setting [4], the “apparent Kd” value was 128 nM. For “CGGGAGCCGAAGGGCGAAAGCCCACAUGAGGAUCACCCAUGUAGAAGGCGGGCCGCAACGCGGCCCGAGGAUAUACAGGCUCCA”, the “apparent Kd” value by setting is: under setting [3], 5.99 nM; under setting [4], 10.5 nM. With “AGUUUUGUACAUGAGGAUCACCCAUGUUAAUAUGUGGUAGUCAGAAGGCAUUGUUAGAGUAUAUAUGAGGAUAUGAUUAGUCAG”, the “apparent Kd” value is, setting by setting: under setting [1], 58.3 nM; under setting [2], 27.9 nM. With “UUAUGAGAGCAGGAUAUCUUAUAUUUGUAUUAAAGAGAAGGGCUCACAUGAGGAUCACCCAUGUGGUCCUAGAU”, the “apparent Kd” value was found to be 51.6 nM under setting [3] and 431 nM under setting [4]. As to “GCAAAGCCUGACAUGAGGAUCACCCAUGUUAGAUUGUUAUGUCAGGAUAUUGUCUAGCAACUAGACAAGAAGGGAUGCUCUGCG”, the “apparent Kd” value under setting [1] worked out at 744 nM and the “apparent Kd” value under setting [2] was 215 nM. As to “CGCUAAUAAAUAGUAAUAAUUGUACAGGAUAUGUUACAUGAGGAUCACCCAUGUAUUGGGUUUAAACAGAAGGGUAUAUUAGCG”, the “apparent Kd” value under setting [3] stood at 261 nM and the “apparent Kd” value under setting [4] is 126 nM. For “AAAUUUUGUCAAGGAUAUGUAUAAAAGAGAAGAAAACAUGAGGAUCACCCAUGUAUAUGGUGGGAACAGAAGGUGAUUAAGUAA”, in that order: 354 nM and 271 nM. “CCGCGGCGUGCAGGAUAUGUUACGAUACCUCGGACAGAAGGGCACAUGAGGAUCACCCAUGUAAUAUAUAUGGAACAUAUAUAG”: the “apparent Kd” value runs as follows: under setting [3], 33.8 nM; under setting [4], 53.3 nM. In the case of “CCAAUAAGCCAAGGAUAUCAGCCGGGUACGAGGUGAGAAGGUGGCCGAGGGAAUUACGGACAUGAGGAUCACCCAUGUACCCGU”, the “apparent Kd” value by setting is: under setting [1], 4.98 nM; under setting [2], 4.21 nM.

As for “CUUUUGUGAGGAUAUCAGUAGUAAAAAAAUUAAAUUACUACUGAGAAGGCACAUGAGGAUCACCCAUGUUCCUC”, the “apparent Kd” value under setting [3] was determined as 39.1 nM and the “apparent Kd” value under setting [4] came out at 262 nM. Consider “GUGGGAAUCACAGGAUAUACAUGCGCCGCUUCGUUCUACAUGAGGAUCACCCAUGUGUGGUCCGUGUAGAAGGGUGUUUGUCAC”, for which the “apparent Kd” value is 45.6 nM under setting [1] and 30.1 nM under setting [2]. In the case of “AAAUAACCUAGCAAAAUUUCCUCACAUGAGGAUCACCCAUGUAGAAGGUUAACCUAAUAUAGGAUAAAGGAUAUACGUGCUAGG”, the “apparent Kd” value by setting is: under setting [3], 7.58 nM; under setting [4], 19.9 nM. For “UGCGCUGAGGGAGGAUAUGACAUGAGGAUCACCCAUGUGAUAGGUUUCUUGUCAGAAGGCCCGCGUGUACCGAAUUAGGUUCGC”, in that order: 55.6 nM and 404 nM.

For the sequence “AAAGAAGAAAGACAGGAUAUGGAUGGGUAAACAUGAGGAUCACCCAUGUAUAAGAAAGAAAGAAACCAGAAGGGUCAAAAGAAAA”, the “apparent Kd” value reads like this: under setting [1], 165 nM; under setting [2], 33.6 nM. As to “UAUAUAAUUAAGAGCUGGAACUCAACAUGAGGAUCACCCAUGUAGGAUAUCAGCACGAUAAGUGCUGAGAAGGACUACCAGCUC”, the “apparent Kd” value by setting is: under setting [3], 18.2 nM; under setting [4], 20.4 nM.

On to “CAUACAGUAGUUAGGAUAUUGCAACGUAUACGGAUCGAGAAGGGACAUGAGGAUCACCCAUGUAGAUUGUAAAG”, for which the “apparent Kd” value under setting [3] was found to be 37.6 nM and the “apparent Kd” value under setting [4] amounted to 30.7 nM.

In the case of “ACAUGAGGAUCACCCAUGUAUUACAUGGUUAAGUUUAUUAACAGAAGGCGAAAAUACUUAUUGUUCGAGGAUAUGUAAUCAAUU”, the “apparent Kd” value by setting is: under setting [3], 38 nM; under setting [4], 54.3 nM. For “CUGGAUAGAGGAUAUUGUGCUGCUGACAUGAGGAUCACCCAUGUAUGUUAACUCGGCCGUCGAGAAGGCUAACAGG”, in that order: 24.7 nM and 15.3 nM.

As for “GUCGGGAUUACAUGAGGAUCACCCAUGUCAGAACGGGCAGUUAGAAGGUGCCAUUAGGGAGAGGGUAAGGAUAUAAUUUUUGGC”, the “apparent Kd” value amounted to 12 nM under setting [1] and 10.4 nM under setting [2]. For the sequence “GUGCAGGUAGGAUAUACGUGAGAGCCUUGUGGGCGUCUGGUACAUGAGGAUCACCCAUGUAGAAGGACCGGGCU”, the “apparent Kd” value by setting is: under setting [3], 21.3 nM; under setting [4], 77.5 nM. As to “AUACAUGAGGAUCACCCAUGUAAUUAAUUAAUUAAUAAGAUCAAGGAUAUCAGCUCGAAUAGAGCUGAGAAGGUGAUCACAUGU”, the “apparent Kd” value runs as follows: under setting [1], 240 nM; under setting [2], 266 nM. With “ACAUGGAAUACAGGAUAUGUUAGUUUACAGUAGAUUGGUUAUUACUUAACUACAGAAGGGUAAUACAUGAGGAUCACCCAUGUA”, the “apparent Kd” value is, setting by setting: under setting [1], 18.4 nM; under setting [2], 11.8 nM. With “AUGAGGUCAGGAUAUGCAUGGCGGGACUUGCGUCGUGGCGUGGAGAAGGGACAUGAGGAUCACCCAUGUGGAGA”, the “apparent Kd” value under setting [3] amounted to 84.6 nM and the “apparent Kd” value under setting [4] came out at 76.1 nM.

Take “AUGUUACAUGAGGAUCACCCAUGUGAGGAUAUGUGUAUCCCUAAAAAAGUGUGGGACCAUAGAAGGUACUUGGA”: the “apparent Kd” value runs as follows: under setting [3], 59.2 nM; under setting [4], 58.6 nM. On to “CGGUGACGUGUAGGAUAUGGAGGUGGGUUUUGGCCAGAAGGACAUGAGGAUCACCCAUGUGGUAGAGGGUUGGCGGCUGCCCGU”, for which the “apparent Kd” value under setting [3] was 19.7 nM and the “apparent Kd” value under setting [4] was 18.9 nM.

Regarding “UUUUUGUCAGAGGAUAUCAUAGUCAGUUUUAAGUGAGAAGGUUGAACAUGAGGAUCACCCAUGUGACCUUGGUG”, the “apparent Kd” value came to 23.6 nM under setting [3] and 21.6 nM under setting [4]. In the case of “UCUUAUUGCAAGGAUAUGCAAAUUAUUUUUUAAGCAGAAGGUGCAACAUGAGGAUCACCCAUGUUUCCGGGAAA”, the “apparent Kd” value reads like this: under setting [3], 19.4 nM; under setting [4], 111 nM. For “GCCAAGUCAGGAUAUACAUGAGGAUCACCCAUGUAGGACGCUAUUUUGAUCUUGGUAGGUAGAAGGGACAUGGG”, in that order: 24.2 nM and 21.2 nM.

Regarding “GCUUAUAGAGGAUAUACAGAUUAUUACAUGAGGAUCACCCAUGUUCUUCAAUGUAUAUAUGUAGAAGGCUAAGGAU”, the “apparent Kd” value came out at 61.5 nM under setting [3] and 257 nM under setting [4]. For “CAUGUGAGCGAGGAUAUUUUACGGGAAACUUUCAGAGAAGGCGCUACAUGAGGAUCACCCAUGUCCGUCAGUCC”, in that order: 41.7 nM and 94.8 nM. For “AUCAUGUGAGGAUAUGUGAUCAACCUUCUAUAUAGAUGAUGACAGAAGGCACAUGAGGAUCACCCAUGUAGAUC”, in that order: 90.7 nM and 21.8 nM.

“UUAUUUAUACAAGGAUAUCUAUUAUAUUCACAUCCUACAUGAGGAUCACCCAUGUUAUAUAUUUUAGAGAAGGUGUAUUGUCUG”: the “apparent Kd” value reads like this: under setting [1], 27.2 nM; under setting [2], 30.8 nM.

As to “GUCACGUCAGGAUAUCUGAUGUCUAACUUCGGUUAGACAUCAGAGAAGGGACAUGAGGAUCACCCAUGUGACAG”, the “apparent Kd” value under setting [3] is 140 nM and the “apparent Kd” value under setting [4] is 275 nM. Consider “AUGUAUCGCCUCGAGGAUAUCCUGUCAUGCACAUGAGGAUCACCCAUGUAAGAGCGAGUUUAAUGGGAGAAGGCGAGUUCUCGGU”, for which the “apparent Kd” value under setting [1] came out at 111 nM and the “apparent Kd” value under setting [2] was 35 nM. For “ACAUAAAUUCGAGGAUAUCGGUGAUAUAAUUUACGAGAAGGCGAUAAAAGUUGUAAACUUAUAGACAUGAGGAUCACCCAUGUA”, in that order: 34.8 nM and 34 nM. For the sequence “UUUUCGGCAGGAUAUACAUGAGGAUCACCCAUGUAAAUUUUUCGUUUAACUUGAAUGUGUAGAAGGGCCAUUUU”, the “apparent Kd” value runs as follows: under setting [3], 23.3 nM; under setting [4], 23.6 nM.
